Data published in PMC4964276 (The Biochemical journal, 2016).

How the values were obtained:
[1] = test system: D/D domain of RIIα (RIIα-D/D(1–44)); test: Isothermal titration calorimetry; assay type: binding, human; details: ITC, one-site model, 25 °C, pH 7.5; three independent measurements
In short: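 Run in 20 mM Hepes, pH 7.5, 150 mM NaCl at 25 °C. Cell held RIIα D/D domain at 20 μM, and the syringe held the test AKAP18β(43–83) peptide at 100 μM. There were 25–30 injections of 10–12 μl at 5–20 min intervals. Incremental heat per mole was fitted by non-linear least squares to a one-site model, and protein concentration was adjusted by the fit.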

[2] = test system: RI subunits of PKA; details: cited from earlier work

NGGEPDDAELVRLSKRLVENAVLKAVQQY LEETQ NKNKP GE [AKAP18β(43–83)]
n (sites) [1]: 0.98 sites

SKIP: AKAP that preferentially or specifically binds RI
Binding preference for RI, SKIP ([2]; ref [12],[13]): preferentially or specifically bind RI

smAKAP: RI-specific AKAP, full-length [reference compound]
Binding preference for RI, smAKAP ([2]; ref [14]): preferentially or specifically bind RI
